A short description of series [1]: Statistical significance of IC 50 values; Expressed as R value. Format: ADME. The gist of the method: (§1)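 MCF-7/Adr cells kept in RPMI with 10% heat-inactivated FCS and 1% pen/strep, plated at 15 000 cells/mL on poly(D-lysine)-coated plates, left overnight at 37 °C. Day 1: compound added in 95% ethanol (1% by volume). Incubated 6 more days, growth read by BCA protein assay (A570), normalized to vehicle wells, n = 4. IC50 from linear regression through three points spanning 50%; R value from that regression.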

A short description of series [2]: Bullaticin index relates the IC50 values by normalizing to the value of bullatacin for easy comparison. It is filed as ADME. The gist of the method:
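Index is IC50 of each compound divided by bullatacin's IC50, from the same 6-day BCA protein growth assay in MCF-7/Adr cells, n = 4.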

The next series concerns NCI/ADR-RES. The series is described as follows: Cytotoxicity against MCF-7/Adr cells. Format: functional, cell-based, Homo sapiens. The procedure, abridged: as §1

Converted amounts (≈) assume the structure as drawn.

The molecule `CCCCCCCCCC[C@H](O)[C@H]1CC[C@H]([C@H](O)CC[C@H](O)[C@@H]2CC[C@@H](CCCCCCC[C@@H](O)CC3=C[C@H](C)OC3=O)O2)O1` [BULLATALICIN] displayed an Activity in series [1] of 0.98. The same molecule had a Bullatacin index in series [2] of 4.72.

Consider `CCCCCCCCCCCC[C@@H](O)[C@H]1CC[C@H]([C@H]2CC[C@H]([C@H](O)CC[C@H](O)CCCCCCCCC3=C[C@H](C)OC3=O)O2)O1`, for which the Activity in series [1] is 1. The molecule further registered a Bullatacin index in series [2] of 67.2. The IC50 in the series on NCI/ADR-RES was 1.4 µg/mL (≈ 2.2 µM).

In turn, `CCCCCCCCCCCC[C@@H](O)[C@H]1CC[C@H]([C@H]2CC[C@H]([C@H](O)CCCCCC[C@@H](O)CC3=C[C@H](C)OC3=O)O2)O1` gave an IC50 with NCI/ADR-RES greater than 1 µg/mL.

Take `CC[C@]1(O)C[C@H]2CN(CCc3c([nH]c4ccccc34)[C@@](C(=O)OC)(c3cc4c(cc3OC)N(C=O)[C@H]3[C@@](O)(C(=O)OC)[C@H](OC(C)=O)[C@]5(CC)C=CCN6CC[C@]43[C@@H]65)C2)C1` [VINCRISTINE]: in series [1], the Activity came to 1. The molecule further gave a Bullatacin index in series [2] of 141.3. The IC50 in the series on NCI/ADR-RES amounted to 2.93 µg/mL (≈ 3.55 µM).

As to `CCCCCCCCCCCC[C@@H](O)[C@H](O)CC[C@H](O)[C@@H]1CC[C@@H](CCC[C@H](O)[C@@H](O)CC[C@@H](O)CC2=C[C@H](C)OC2=O)O1`, the IC50 in the series with NCI/ADR-RES was greater than 1 µg/mL.

In turn, `CCCCCCCCCCCC[C@H](O)[C@@H](O)CC[C@H](O)[C@@H]1CC[C@@H](CCC[C@H](O)[C@@H](O)CC[C@@H](O)CC2=C[C@H](C)OC2=O)O1` gave an IC50 with NCI/ADR-RES greater than 1 µg/mL.

For the molecule `COc1cccc2c1C(=O)c1c(O)c3c(c(O)c1C2=O)C[C@@](O)(C(=O)CO)C[C@@H]3O[C@H]1C[C@H](N)[C@H](O)[C@H](C)O1` [DOXORUBICIN], the Activity in series [1] worked out at 1. This molecule had a Bullatacin index in series [2] of 258.5. In the series on NCI/ADR-RES, the IC50 stood at 5.37 µg/mL (≈ 9.88 µM).

In series [1], `CCCCCCCCCCCC[C@H](O)[C@H]1CC[C@H]([C@H]2CC[C@H]([C@H](O)CCCCCCCC[C@@H](O)CC3=C[C@H](C)OC3=O)O2)O1` [SQUAMOTACIN] came in with an Activity of 1. The same molecule had a Bullatacin index in series [2] of 6.79.

`CCCCCCCCCCCC/C=C\CC[C@@H](O)[C@H](O)CC[C@H](O)[C@@H]1CC[C@@H](CCCCC[C@@H](O)CC2=C[C@H](C)OC2=O)O1` registered an Activity in series [1] of 0.98. In addition, in series [2], the Bullatacin index amounted to 5.26.

Molecule `CCCCC[C@H](O)CCCC[C@H](O)[C@H]1CC[C@H]([C@H]2CC[C@H]([C@H](O)CCCCCCCCCCCCC3=C[C@H](C)OC3=O)O2)O1` [MOTRILIN] returned an Activity in series [1] of 0.99. The Bullatacin index in series [2] turned out to be 1.23.

In the case of `CCCCCCCCCC[C@@H](O)[C@@H]1CC[C@@H]([C@@H]2CC[C@@H]([C@H](O)CCCCCCCCCC(O)CC3=CC(C)OC3=O)O2)O1` (stereo not given in full) [BULLATACIN], in series [1], the Activity is given as 0.97. The same molecule registered a Bullatacin index in series [2] of 1. This molecule also gave an IC50 in the series on NCI/ADR-RES of 10.8 µg/mL (≈ 17.7 µM).

Consider `CC[C@]1(O)C[C@@H]2CN(CCc3c([nH]c4ccccc34)[C@@](C(=O)OC)(c3cc4c(cc3OC)N(C)[C@H]3[C@@](O)(C(=O)OC)[C@H](OC(C)=O)[C@]5(CC)C=CCN6CC[C@]43[C@@H]65)C2)C1` [VINBLASTINE], for which, in series [1], the Activity worked out at 1. For the same molecule, the Bullatacin index in series [2] came to 18.8. Further, in the series with NCI/ADR-RES, half-maximal inhibition (IC50) required 390 µg/mL (≈ 481 µM).

Consider `CCCCCCCCCCCCCC[C@@H](O)[C@H](O)CC[C@H](O)[C@@H]1CC[C@@H](CCCCC[C@@H](O)CC2=C[C@H](C)OC2=O)O1` [GIGANTETROCIN A], for which the Activity in series [1] was 0.97. For the same molecule, in series [2], the Bullatacin index is recorded as 0.5.

With `CCCCCCCCCC[C@@H](O)[C@H]1CC[C@@H]([C@H]2CC[C@H]([C@H](O)CCCCCCCCCC[C@@H](O)CC3=C[C@H](C)OC3=O)O2)O1` [TRILOBACIN], the Activity in series [1] amounted to 0.98. For the same molecule, the Bullatacin index in series [2] was 2.89. In the series on NCI/ADR-RES, the IC50 came out at 59.9 µg/mL (≈ 96.2 µM).

In series [1], `CCCCCCCCCC[C@@H](O)[C@@H]1CC[C@H]([C@H](O)CC[C@H](O)[C@@H]2CC[C@@H](CCCCCCC[C@@H](O)CC3=C[C@H](C)OC3=O)O2)O1` [SYLVATICIN] showed an Activity of 0.94. The molecule also gave a Bullatacin index in series [2] of 2.76.

In series [1], `CCCCCCCCCCCC[C@@H](O)[C@H]1CC[C@H]([C@H](O)CCCC[C@H](O)CCCCC[C@@H](O)CC2=C[C@H](C)OC2=O)O1` [ANNONACIN] gave an Activity of 0.99. In series [2], this molecule showed a Bullatacin index of 4.19.
